PPC-1+TRAIL kill: compounds killing PPC-1 cancer cells with TRAIL present, primary screen, TRAIL potentiator project, ATPLite luminescence, uHTS; cell killing (% activity), % at 4 µM or 5 µM; AID 1443, 2008; 220,000 tested, 0.41% active; PPC-1 cells + TRAIL, ATPLite viability luminescence;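 active means cell killing above 50% in the first pass at 4 µM, then a duplicate retest at 5 µM averaging 50% or more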;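 further: plate controls were cells with TRAIL plus DMSO for no effect and medium-only wells lacking cells for full effect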
FLuc inhib CS: firefly luciferase enzyme inhibitors, primary screen, artefact control for luciferase-based inhibitor screens, biochemical, luminescence, ATPLite; Luciferin 4-monooxygenase (Photinus pyralis), P08659; inhibition, % at 10 µM; 10 min; 200,000 tested, 1.5% active;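 active means inhibition above about 50% when tested at 10 µM, limit read from the data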
Target sequence (P08659 whole entry, looked up): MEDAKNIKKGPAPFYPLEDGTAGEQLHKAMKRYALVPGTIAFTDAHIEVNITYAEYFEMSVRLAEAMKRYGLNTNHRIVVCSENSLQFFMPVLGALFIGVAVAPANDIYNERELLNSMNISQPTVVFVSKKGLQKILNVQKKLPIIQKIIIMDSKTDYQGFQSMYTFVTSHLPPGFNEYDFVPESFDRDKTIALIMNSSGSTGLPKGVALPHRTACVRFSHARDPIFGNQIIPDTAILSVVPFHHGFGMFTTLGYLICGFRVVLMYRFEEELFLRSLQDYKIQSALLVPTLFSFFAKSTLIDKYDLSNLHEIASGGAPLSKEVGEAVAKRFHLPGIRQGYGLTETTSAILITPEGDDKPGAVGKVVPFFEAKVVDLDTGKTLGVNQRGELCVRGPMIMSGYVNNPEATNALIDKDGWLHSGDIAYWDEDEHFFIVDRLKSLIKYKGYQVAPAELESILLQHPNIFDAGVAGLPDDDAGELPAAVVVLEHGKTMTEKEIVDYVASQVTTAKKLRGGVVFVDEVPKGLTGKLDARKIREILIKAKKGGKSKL
FLuc stim CS: FLuc activators, initial screening, artefact control for FLuc-dependent activation tests, biochemical, ATPlite luminescence. Luciferin 4-monooxygenase (Photinus pyralis), P08659. AID 1027, 2008. 200,000 tested, under 10 active. ATPlite luciferase biochemical, 10 min; 0 = ATP-free wells, 1 = DMSO control. activation factor at 10 µM;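 active means luciferase activation factor, scaled between plate controls, of at least 2 with compound at 10 µM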
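test system = cell-free luciferase reagent | medium = PBS as buffer for the ATP substrate | dosing = test compounds dosed from 2 mM stocks in 100% DMSO | incubation = 10 min at ambient temperature | detection = luminescence measurement of luciferase light output | benchmarks = low control with PBS replacing ATP, high control enzyme plus ATP without compound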
C8 TRAIL sens: viability loss with TRAIL in NB7+C8 cells, primary screen, TRAIL sensitizer project, cell-based, ATPlite luminescence; 360,000 tested, 1% active; inhibition (viability loss, TRAIL sensitization), % at 10 µM; AID 624354, 2012;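 active means compounds causing at least 50% loss of cell viability in the single-dose screen, relative to plate controls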
HSP90 refold inh: HSP90 inhibitors, primary screen, cell lysate, luminescence | Rabbit reticulocyte lysate, luciferase refolding luminescence, 3 h | inhibition, % at 5.6 µM | 290,000 tested, 0.91% active | AID 1789, 2009;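 active means inhibition above the screen-wide mean plus 3 SD, computed separately per campaign, cut at about 16% in these data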;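 further: 0% = DMSO wells and 100% = 60 µM geldanamycin wells; inhibitors lower the luminescence because luciferase stays unfolded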
STAT3 inh-1: IL-6 driven STAT3 reporter inhibitors, primary screen, U3A cells, luciferase, luminescence, MLSCN library; IL-6 STAT3-luciferase reporter; host cell line lacks STAT1; inhibition, % at 5.5 µM; 190,000 tested, 0.89% active; AID 862, 2007;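 active means inhibition above the mean inhibition across all screened compounds plus 3 SD, cut at about 44% in these data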;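 further: 0% = DMSO only wells and 100% = 100 µM nifuroxazide control wells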
STAT3 inh-2: STAT3 reporter inhibitors, retest of hits, confirmation, U3A cells, luciferase, luminescence; shares compounds with STAT3 inh-1; IL-6 STAT3 luciferase reporter; cell line lacks STAT1; inhibition, % at 5.7 µM; 1,200 tested, 45% active; AID 1265, 2008;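 active means inhibition above the hit cutoff computed for the primary STAT3 screen, cut at about 44% in these data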;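 further: 0% = IL-6 plus DMSO and 100% = IL-6 plus nifuroxazide control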
NFkB inh 2: NF-kB reporter inhibitors in human cells, confirmation, counter-screen for STAT3 inhibitor project, cell-based, HEK293T, luciferase, TNF-alpha stimulus; shares compounds with STAT3 inh-1; TNF-alpha induced; inhibition, % at 5.7 µM; 1,200 tested, 36% active; AID 1308, 2008;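 active means inhibition above the mean of solvent-only control wells plus 3 SD, cutoff set per campaign, cut at about 13% in these data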;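 further: 0% = TNF-alpha with DMSO and 100% = TNF-alpha with MG high control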
STAT1 inh STAT3c: STAT1 reporter inhibitors, IFN-gamma induced, confirmation, counter-screen for STAT3 inhibitor project, cell-based, NIH 3T3, luciferase luminescence; shares compounds with STAT3 inh-1; NIH 3T3 STAT1-luciferase reporter; inhibition, % at 5.7 µM; 1,200 tested, 27% active; AID 1317, 2008;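 active means inhibition above the mean plus 3 SD of solvent-only control wells, limit set per screening run, cut at about 16% in these data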;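 further: 0% = DMSO with IFN-gamma and 100% = nifuroxazide control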
Starred values were filed as active, the others as inactive. A selection: hits, their analogues and other compounds. The true share with any hit is near 2.2%.

Screening Cc1nn(CC(=O)NCCCc2ccccc2)c(C)c1[N+](=O)[O-] returned PPC-1+TRAIL kill -8, FLuc inhib CS -5, FLuc stim CS 1.1, C8 TRAIL sens -4, HSP90 refold inh -3 and STAT3 inh-1 4.
For O=c1[nH]c(N2CCOCC2)nc2c1CCCC2 the results were PPC-1+TRAIL kill 28, FLuc inhib CS -5, FLuc stim CS 1.1, C8 TRAIL sens 15, HSP90 refold inh 7, STAT3 inh-1 97*, STAT3 inh-2 2, NFkB inh 2 -7 and STAT1 inh STAT3c -6.
CC1(C)CC(=O)C=C(NC2=CC3OC(c4ccccc4)OCC3OC2=O)C1 (stereo unspecified) was read as PPC-1+TRAIL kill 3, FLuc inhib CS -5, FLuc stim CS 1, C8 TRAIL sens 0, HSP90 refold inh 0, STAT3 inh-1 45*, STAT3 inh-2 42, NFkB inh 2 23* and STAT1 inh STAT3c 18*.
Screening CC(C)(C)c1ccc(C(=O)N2CCCCCC2=O)cc1 returned PPC-1+TRAIL kill 4, FLuc inhib CS 0, FLuc stim CS 1, C8 TRAIL sens 0, HSP90 refold inh 1, STAT3 inh-1 45*, STAT3 inh-2 64*, NFkB inh 2 35* and STAT1 inh STAT3c 30*.
Cc1ccc(CCN2CC(C(=O)NC(C)C)CC2=O)cc1 (stereo unspecified) was read as C8 TRAIL sens 1 and HSP90 refold inh 2.
For Cc1cccc(OCCCC(=O)Nc2ccc(S(=O)(=O)Nc3nccs3)cc2)c1C the results were C8 TRAIL sens -15 and HSP90 refold inh 2.
`COc1ccc(C(=O)c2ccc(Cl)cc2)c2ccccc12` gave PPC-1+TRAIL kill 2, FLuc inhib CS -7, FLuc stim CS 1.1, C8 TRAIL sens 3, HSP90 refold inh 0 and STAT3 inh-1 0.
CC(C)CC(=O)Nc1ccc2nn(-c3ccccc3)nc2c1 was read as PPC-1+TRAIL kill 26, FLuc inhib CS 32, FLuc stim CS 0.7, C8 TRAIL sens 18, HSP90 refold inh -4 and STAT3 inh-1 13.
For Cc1cc(C(=O)OCC(=O)Nc2cccc(S(=O)(=O)N(C)C)c2)c2ccccc2n1 the results were PPC-1+TRAIL kill 12, FLuc inhib CS -3, FLuc stim CS 1, C8 TRAIL sens -1, HSP90 refold inh -1, STAT3 inh-1 47*, STAT3 inh-2 25, NFkB inh 2 1 and STAT1 inh STAT3c 9.
Cc1ccccc1-c1cc2nc(NCCc3ccncc3)n(C)c(=O)c2s1 was read as C8 TRAIL sens 0.
Screening O=c1c2ccccc2nc(N/N=C/c2c(O)ccc3ccccc23)n1O returned PPC-1+TRAIL kill 21, FLuc inhib CS 88*, FLuc stim CS 0.1, C8 TRAIL sens 71*, HSP90 refold inh 2, STAT3 inh-1 46*, STAT3 inh-2 -9, NFkB inh 2 21* and STAT1 inh STAT3c -2.
Screening FC(F)(F)c1cnc(-c2cnc(-c3ccccn3)nc2)c(Cl)c1 returned PPC-1+TRAIL kill 47, FLuc inhib CS 64*, FLuc stim CS 0.4, C8 TRAIL sens 36, HSP90 refold inh 8, STAT3 inh-1 48*, STAT3 inh-2 16, NFkB inh 2 -23 and STAT1 inh STAT3c -57.
Screening CCC1CCCCN1C(=O)c1cc(COc2ccc3ncccc3c2)on1 (stereo unspecified) returned PPC-1+TRAIL kill 15, FLuc inhib CS -7, FLuc stim CS 1.1, C8 TRAIL sens 19, HSP90 refold inh 0, STAT3 inh-1 85*, STAT3 inh-2 83*, NFkB inh 2 32* and STAT1 inh STAT3c 21*.
COc1ccc(NC(NC(=O)c2ccc(OC)cc2)C(Cl)(Cl)Cl)cc1 (stereo unspecified) was read as PPC-1+TRAIL kill -2, FLuc inhib CS -8, FLuc stim CS 1.1, C8 TRAIL sens -10, HSP90 refold inh 3, STAT3 inh-1 50*, STAT3 inh-2 27, NFkB inh 2 0 and STAT1 inh STAT3c 11.
COc1ccc(C(=O)Nc2ccc(S(=O)(=O)N3CCc4ccccc43)cc2)cc1 was read as C8 TRAIL sens 24, HSP90 refold inh 13, STAT3 inh-1 51*, STAT3 inh-2 39, NFkB inh 2 13* and STAT1 inh STAT3c 2.
COc1ccc(N2CCN(C(=O)COC(=O)CCc3ccccc3OC)CC2)cc1 was read as C8 TRAIL sens -7.
For Cc1cccc(C)c1NC(=O)c1cccc(N2C(=O)C3CCC(C)CC3C2=O)c1 (stereo unspecified) the results were C8 TRAIL sens -17 and HSP90 refold inh 0.
For O=C(/C=C/[C@H]1O[C@@H](n2cnc3c(NC(=O)c4ccccc4)ncnc32)[C@H](O)[C@@H]1O)NCc1ccco1 the results were C8 TRAIL sens -6.
For Cc1nc(SCC(=O)Nc2c(C)nn(C)c2C)c2cnn(-c3ccccc3)c2n1 the results were PPC-1+TRAIL kill -21, FLuc inhib CS -8, FLuc stim CS 1.1, C8 TRAIL sens 2, HSP90 refold inh -2, STAT3 inh-1 44*, STAT3 inh-2 41, NFkB inh 2 12 and STAT1 inh STAT3c 10.
COc1ccc(N(C(=O)CCl)C(C(=O)NCCc2ccccc2)c2cccs2)cc1 (stereo unspecified) was read as PPC-1+TRAIL kill 47, FLuc inhib CS -9, FLuc stim CS 1.1, C8 TRAIL sens 98*, HSP90 refold inh 6, STAT3 inh-1 62*, STAT3 inh-2 92*, NFkB inh 2 -2 and STAT1 inh STAT3c 21*.
`c1ccc(CCNc2ncnc3ccccc23)cc1` gave PPC-1+TRAIL kill 17, FLuc inhib CS 32, FLuc stim CS 0.7, C8 TRAIL sens 43, HSP90 refold inh 7, STAT3 inh-1 90*, STAT3 inh-2 83*, NFkB inh 2 23* and STAT1 inh STAT3c -23.
Screening O=C(Nc1nc2c(s1)CCCC2)c1ccc(Br)o1 returned PPC-1+TRAIL kill 36, FLuc inhib CS 68*, FLuc stim CS 0.3, C8 TRAIL sens 57*, HSP90 refold inh 16*, STAT3 inh-1 46*, STAT3 inh-2 12, NFkB inh 2 -30 and STAT1 inh STAT3c -122.
CC(C)NC(=O)c1cc2c(s1)CCCC2 was read as PPC-1+TRAIL kill 22, FLuc inhib CS 5, FLuc stim CS 1, C8 TRAIL sens 4, HSP90 refold inh 1 and STAT3 inh-1 3.

Bioassay records (PubChem BioAssay)
